# Test system: PC-3
# Assay: Growth inhibition of human PC3 cells at 10 uM after 48 hrs by coulter counter analysis
# Format: functional
# Conditions: PC-3, 48 h, read-out: GI
# Summary of the method: (§1)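 Single-dose NCI 60-line panel screen of test compounds. Cells grown in RPMI 1640 with 10% FBS. Compounds dissolved in DMSO, then diluted in phosphate buffer saline (final DMSO below 1%). Wells run in duplicate at 6 × 10⁴ cells/ml. Controls held PBS and DMSO at matching dilutions. Incubation 48 h at 37 °C under humidified 5% CO2. Cells diluted tenfold in saline and counted by Coulter counter. Percent growth inhibition taken from mean-graph of treated-cell growth.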
row,Compound,inhibition of growth at 10 µM
1,CN1CCN(CCC(=O)Nc2nc(-c3ccccc3)cs2)CC1,10.9%
2,O=C(CN1CCN(c2ccccc2)CC1)Nc1nc(-c2ccccc2)cs1,26.3%
3,O=C(CCN1CCN(c2ccccc2)CC1)Nc1nc(-c2ccccc2)cs1,28.3%

# Test system: SK-MEL-28
# Assay: Growth inhibition of human SK-MEL-28 cells at 10 uM after 48 hrs by coulter counter analysis
# Format: functional
# Conditions: SK-MEL-28, 48 h, read-out: GI
# Summary of the method: as §1
row,Compound,inhibition of growth at 10 µM
1,CN1CCN(CCC(=O)Nc2nc(-c3ccccc3)cs2)CC1,< 10%
2,O=C(CN1CCN(c2ccccc2)CC1)Nc1nc(-c2ccccc2)cs1,< 10%
3,O=C(CCN1CCN(c2ccccc2)CC1)Nc1nc(-c2ccccc2)cs1,< 10%

# Test system: A498
# Assay: Growth inhibition of human A498 cells at 10 uM after 48 hrs by coulter counter analysis
# Format: functional
# Conditions: A498, 48 h, read-out: GI
# Summary of the method: as §1
row,Compound,inhibition of growth at 10 µM
1,CN1CCN(CCC(=O)Nc2nc(-c3ccccc3)cs2)CC1,< 10%
2,O=C(CN1CCN(c2ccccc2)CC1)Nc1nc(-c2ccccc2)cs1,44.1%
3,O=C(CCN1CCN(c2ccccc2)CC1)Nc1nc(-c2ccccc2)cs1,67.5%

# Test system: HCT-116
# Assay: Growth inhibition of human HCT116 cells at 10 uM after 48 hrs by coulter counter analysis
# Format: functional
# Conditions: HCT-116, 48 h, read-out: GI
# Summary of the method: as §1
row,Compound,inhibition of growth at 10 µM
1,CN1CCN(CCC(=O)Nc2nc(-c3ccccc3)cs2)CC1,< 10%
2,O=C(CN1CCN(c2ccccc2)CC1)Nc1nc(-c2ccccc2)cs1,17.7%
3,O=C(CCN1CCN(c2ccccc2)CC1)Nc1nc(-c2ccccc2)cs1,41.7%

# Test system: RXF 393
# Assay: Growth inhibition of human RXF393 cells at 10 uM after 48 hrs by coulter counter analysis
# Format: functional
# Conditions: RXF 393, 48 h, read-out: GI
# Summary of the method: as §1
row,Compound,inhibition of growth at 10 µM
1,CN1CCN(CCC(=O)Nc2nc(-c3ccccc3)cs2)CC1,11.1%
2,O=C(CN1CCN(c2ccccc2)CC1)Nc1nc(-c2ccccc2)cs1,< 10%
3,O=C(CCN1CCN(c2ccccc2)CC1)Nc1nc(-c2ccccc2)cs1,11.8%

# Test system: NCI-H460
# Assay: Growth inhibition of human NCI-H460 cells at 10 uM after 48 hrs by coulter counter analysis
# Format: functional
# Conditions: NCI-H460, 48 h, read-out: GI
# Summary of the method: as §1
row,Compound,inhibition of growth at 10 µM
1,CN1CCN(CCC(=O)Nc2nc(-c3ccccc3)cs2)CC1,< 10%
2,O=C(CN1CCN(c2ccccc2)CC1)Nc1nc(-c2ccccc2)cs1,25%
3,O=C(CCN1CCN(c2ccccc2)CC1)Nc1nc(-c2ccccc2)cs1,11.3%

# Test system: SNB-19
# Assay: Growth inhibition of human SNB19 cells at 10 uM after 48 hrs by coulter counter analysis
# Format: functional
# Conditions: SNB-19, 48 h, read-out: GI
# Summary of the method: as §1
row,Compound,inhibition of growth at 10 µM
1,CN1CCN(CCC(=O)Nc2nc(-c3ccccc3)cs2)CC1,< 10%
2,O=C(CN1CCN(c2ccccc2)CC1)Nc1nc(-c2ccccc2)cs1,10.1%
3,O=C(CCN1CCN(c2ccccc2)CC1)Nc1nc(-c2ccccc2)cs1,10.3%

# Test system: DU-145
# Assay: Growth inhibition of human DU145 cells at 10 uM after 48 hrs by coulter counter analysis
# Format: functional
# Conditions: DU-145, 48 h, read-out: GI
# Summary of the method: as §1
row,Compound,inhibition of growth at 10 µM
1,CN1CCN(CCC(=O)Nc2nc(-c3ccccc3)cs2)CC1,< 10%
2,O=C(CN1CCN(c2ccccc2)CC1)Nc1nc(-c2ccccc2)cs1,< 10%
3,O=C(CCN1CCN(c2ccccc2)CC1)Nc1nc(-c2ccccc2)cs1,18.2%

# Test system: HT-29
# Assay: Growth inhibition of human HT-29 cells at 10 uM after 48 hrs by coulter counter analysis
# Format: functional
# Conditions: HT-29, 48 h, read-out: GI
# Summary of the method: as §1
row,Compound,inhibition of growth at 10 µM
1,CN1CCN(CCC(=O)Nc2nc(-c3ccccc3)cs2)CC1,< 10%
2,O=C(CN1CCN(c2ccccc2)CC1)Nc1nc(-c2ccccc2)cs1,23.8%
3,O=C(CCN1CCN(c2ccccc2)CC1)Nc1nc(-c2ccccc2)cs1,< 10%

# Test system: SNB-75
# Assay: Growth inhibition of human SNB75 cells at 10 uM after 48 hrs by coulter counter analysis
# Format: functional
# Conditions: SNB-75, 48 h, read-out: GI
# Summary of the method: (§2)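 Single-dose screen in the NCI 60 cell line panel. Cells grown in RPMI 1640 with 10% FBS. Compounds dissolved in DMSO and diluted in phosphate buffered saline, final DMSO under 1%. Duplicate wells seeded from culture at 6 × 10⁴ cells/ml. Incubated 48 h at 37 °C, humidified, 5% CO2. Cells diluted tenfold in saline and Coulter-counted. Percent growth inhibition computed against PBS/DMSO controls.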
row,Compound,inhibition of growth at 10 µM
1,CN1CCN(CCC(=O)Nc2nc(-c3ccccc3)cs2)CC1,30.5%
2,O=C(CN1CCN(c2ccccc2)CC1)Nc1nc(-c2ccccc2)cs1,29.7%
3,O=C(CCN1CCN(c2ccccc2)CC1)Nc1nc(-c2ccccc2)cs1,28.6%

# Test system: NCI-H23
# Assay: Growth inhibition of human NCI-H23 cells at 10 uM after 48 hrs by coulter counter analysis
# Format: functional
# Conditions: NCI-H23, 48 h, read-out: GI
# Summary of the method: as §1
row,Compound,inhibition of growth at 10 µM
1,CN1CCN(CCC(=O)Nc2nc(-c3ccccc3)cs2)CC1,< 10%
2,O=C(CN1CCN(c2ccccc2)CC1)Nc1nc(-c2ccccc2)cs1,18.6%
3,O=C(CCN1CCN(c2ccccc2)CC1)Nc1nc(-c2ccccc2)cs1,31.4%

# Test system: CCRF-CEM
# Assay: Growth inhibition of human CCRF-CEM cells at 10 uM after 48 hrs by coulter counter analysis
# Format: functional
# Conditions: read-out: GI
# Summary of the method: as §1
row,Compound,inhibition of growth at 10 µM
1,CN1CCN(CCC(=O)Nc2nc(-c3ccccc3)cs2)CC1,14.4%
2,O=C(CN1CCN(c2ccccc2)CC1)Nc1nc(-c2ccccc2)cs1,22.7%
3,O=C(CCN1CCN(c2ccccc2)CC1)Nc1nc(-c2ccccc2)cs1,31.4%

# Test system: 786-0
# Assay: Growth inhibition of human 786-0 cells at 10 uM after 48 hrs by coulter counter analysis
# Format: functional
# Conditions: 786-0, 48 h, read-out: GI
# Summary of the method: as §1
row,Compound,inhibition of growth at 10 µM
1,CN1CCN(CCC(=O)Nc2nc(-c3ccccc3)cs2)CC1,< 10%
2,O=C(CN1CCN(c2ccccc2)CC1)Nc1nc(-c2ccccc2)cs1,< 10%
3,O=C(CCN1CCN(c2ccccc2)CC1)Nc1nc(-c2ccccc2)cs1,18.1%

# Test system: HOP-62
# Assay: Growth inhibition of human HOP62 cells at 10 uM after 48 hrs by coulter counter analysis
# Format: functional
# Conditions: HOP-62, 48 h, read-out: GI
# Summary of the method: as §1
row,Compound,inhibition of growth at 10 µM
1,CN1CCN(CCC(=O)Nc2nc(-c3ccccc3)cs2)CC1,14.5%
2,O=C(CN1CCN(c2ccccc2)CC1)Nc1nc(-c2ccccc2)cs1,< 10%
3,O=C(CCN1CCN(c2ccccc2)CC1)Nc1nc(-c2ccccc2)cs1,24.8%

# Test system: U-251
# Assay: Growth inhibition of human U251 cells at 10 uM after 48 hrs by coulter counter analysis
# Format: functional
# Conditions: U-251, 48 h, read-out: GI
# Summary of the method: as §2
row,Compound,inhibition of growth at 10 µM
1,CN1CCN(CCC(=O)Nc2nc(-c3ccccc3)cs2)CC1,< 10%
2,O=C(CN1CCN(c2ccccc2)CC1)Nc1nc(-c2ccccc2)cs1,< 10%
3,O=C(CCN1CCN(c2ccccc2)CC1)Nc1nc(-c2ccccc2)cs1,15.6%

# Test system: A549
# Assay: Growth inhibition of human A549/ATCC cells at 10 uM after 48 hrs by coulter counter analysis
# Format: functional
# Conditions: A549, 48 h, read-out: GI
# Summary of the method: as §1
row,Compound,inhibition of growth at 10 µM
1,CN1CCN(CCC(=O)Nc2nc(-c3ccccc3)cs2)CC1,< 10%
2,O=C(CN1CCN(c2ccccc2)CC1)Nc1nc(-c2ccccc2)cs1,17.6%
3,O=C(CCN1CCN(c2ccccc2)CC1)Nc1nc(-c2ccccc2)cs1,17.9%

# Test system: EKVX
# Assay: Growth inhibition of human EKVX cells at 10 uM after 48 hrs by coulter counter analysis
# Format: functional
# Conditions: read-out: GI
# Summary of the method: as §1
row,Compound,inhibition of growth at 10 µM
1,CN1CCN(CCC(=O)Nc2nc(-c3ccccc3)cs2)CC1,< 10%
2,O=C(CN1CCN(c2ccccc2)CC1)Nc1nc(-c2ccccc2)cs1,< 10%
3,O=C(CCN1CCN(c2ccccc2)CC1)Nc1nc(-c2ccccc2)cs1,24.8%

# Test system: HL-60(TB)
# Assay: Growth inhibition of human HL-60(TB) cells at 10 uM after 48 hrs by coulter counter analysis
# Format: functional
# Conditions: HL-60, 48 h, read-out: GI
# Summary of the method: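 Cells grown in RPMI 1640 with 10% FBS. Compound was dissolved in DMSO and diluted in PBS (under 1% DMSO final), then added in duplicate wells to culture at 6 × 10⁴ cells/ml. PBS/DMSO vehicle controls were included. Incubated at 37 °C, humidified 5% CO₂, for 48 h. Cells were diluted 10-fold in saline and Coulter-counted. Single-dose NCI-60 screen, read as percent growth inhibition.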
row,Compound,inhibition of growth at 10 µM
1,CN1CCN(CCC(=O)Nc2nc(-c3ccccc3)cs2)CC1,11.6%
2,O=C(CN1CCN(c2ccccc2)CC1)Nc1nc(-c2ccccc2)cs1,22%
3,O=C(CCN1CCN(c2ccccc2)CC1)Nc1nc(-c2ccccc2)cs1,< 10%

# Test system: CAKI-1
# Assay: Growth inhibition of human Caki1 cells at 10 uM after 48 hrs by coulter counter analysis
# Format: functional
# Conditions: CAKI-1, 48 h, read-out: GI
# Summary of the method: as §1
row,Compound,inhibition of growth at 10 µM
1,CN1CCN(CCC(=O)Nc2nc(-c3ccccc3)cs2)CC1,15.9%
2,O=C(CN1CCN(c2ccccc2)CC1)Nc1nc(-c2ccccc2)cs1,36.6%
3,O=C(CCN1CCN(c2ccccc2)CC1)Nc1nc(-c2ccccc2)cs1,37.7%

# Test system: K562
# Assay: Growth inhibition of human K562 cells at 10 uM after 48 hrs by coulter counter analysis
# Format: functional
# Conditions: K562, 48 h, read-out: GI
# Summary of the method: as §1
row,Compound,inhibition of growth at 10 µM
1,CN1CCN(CCC(=O)Nc2nc(-c3ccccc3)cs2)CC1,< 10%
2,O=C(CN1CCN(c2ccccc2)CC1)Nc1nc(-c2ccccc2)cs1,20%
3,O=C(CCN1CCN(c2ccccc2)CC1)Nc1nc(-c2ccccc2)cs1,32.6%

# Test system: MOLT-4
# Assay: Growth inhibition of human MOLT4 cells at 10 uM after 48 hrs by coulter counter analysis
# Format: functional
# Conditions: MOLT-4, 48 h, read-out: GI
# Summary of the method: as §1
row,Compound,inhibition of growth at 10 µM
1,CN1CCN(CCC(=O)Nc2nc(-c3ccccc3)cs2)CC1,35.7%
2,O=C(CN1CCN(c2ccccc2)CC1)Nc1nc(-c2ccccc2)cs1,31.3%
3,O=C(CCN1CCN(c2ccccc2)CC1)Nc1nc(-c2ccccc2)cs1,37.9%

# — ChEMBL document CHEMBL2040727, “Substituted thiazoles VI. Synthesis and antitumor activity of new 2-acetamido- and 2 or 3-propanamido-thiazole analogs” (2012)
